Laboratory results published in ChEMBL document CHEMBL3244382, “Structural requirements for antileukemic activity among the naturally occurring and semisynthetic maytansinoids” (J Med Chem, 1978).
In brackets after ≈: the same amount, converted by molar mass. Activity calls are given as the source filed them.

Experiments:
Mus musculus [1] = assay: Toxicity in PS mouse allografted with mouse P388 cells assessed as change in body weight at 6.2 ug/kg relative to control; format: organism-based; conditions: in vivo, 0.0062 mg/kg
Procedure, shortened: (§1)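 P388 (PS) leukemia in mice, 6 mice per dose group. Weight change is the difference in grams between treated and control animals. Survivors are recorded on toxicity day, normally 4 days after the first injection.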

P388 [2] = assay: Antitumor activity against mouse P388 cells allografted in PS mouse assessed as median survival time at 1.6 ug/kg relative to control; format: functional
Procedure, shortened: (§2)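 P388 leukemia (PS) in mice, six mice started per dose group. Read-out is T/C: median survival time of the treated group divided by that of the untreated control group, expressed as a percent. The NIH protocol counts a compound as active when T/C > 125%.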

Mus musculus [3] = assay: Toxicity in PS mouse allografted with mouse P388 cells assessed as change in body weight at 12.5 ug/kg relative to control; format: organism-based; conditions: in vivo, 0.0125 mg/kg; procedure, shortened: as §1
Mus musculus [4] = assay: Toxicity in PS mouse allografted with mouse P388 cells assessed as survival at 1.6 ug/kg after 4 days; format: organism-based; conditions: in vivo, 0.0016 mg/kg, 96 h
Procedure, shortened: (§3)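 PS (P388) leukemic mice, six started per dose group. Toxicity scored as survivors on the toxicity day over the number of mice started. The toxicity day is normally 4 days after the first injection.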

Mus musculus [5] = assay: Toxicity in PS mouse allografted with mouse P388 cells assessed as survival at 12.5 ug/kg after 4 days; format: organism-based; conditions: in vivo, 0.0125 mg/kg, 96 h; procedure, shortened: as §3
Mus musculus [6] = assay: Toxicity in PS mouse allografted with mouse P388 cells assessed as change in body weight at 1.6 ug/kg relative to control; format: organism-based; conditions: in vivo, 0.0016 mg/kg; procedure, shortened: as §1
Mus musculus [7] = assay: Toxicity in PS mouse allografted with mouse P388 cells assessed as survival at 100 ug/kg after 4 days; format: organism-based; conditions: in vivo, 0.1 mg/kg, 96 h; procedure, shortened: as §3
Tubulin (Homo sapiens) = Tubulin (Homo sapiens) (UniProt P68371+Q9H4B7+P0DPH7+P68366+Q13509+Q71U36+P04350+Q3ZCM7+P07437+P68363+Q9BQE3+Q6PEY2+Q13885+Q9BVA1+Q9BUF5); assay: Inhibition of brain tubulin polymerization (unknown origin) at 37 degC by spectrophotometry
Mus musculus [8] = assay: Toxicity in PS mouse allografted with mouse P388 cells assessed as survival at 3.1 ug/kg after 4 days; format: organism-based; conditions: in vivo, 0.0031 mg/kg, 96 h; procedure, shortened: as §3
Mus musculus [9] = assay: Toxicity in PS mouse allografted with mouse P388 cells assessed as survival at 25 ug/kg after 4 days; format: organism-based; conditions: in vivo, 0.025 mg/kg, 96 h; procedure, shortened: as §3
P388 [10] = assay: Antitumor activity against mouse P388 cells allografted in PS mouse assessed as median survival time at 12.5 ug/kg relative to control; format: functional; procedure, shortened: as §2
P388 [11] = assay: Antitumor activity against mouse P388 cells allografted in PS mouse assessed as median survival time at 50 ug/kg relative to control; format: functional; procedure, shortened: as §2
P388 [12] = assay: Antitumor activity against mouse P388 cells allografted in PS mouse assessed as median survival time at 400 ug/kg relative to control; format: functional; procedure, shortened: as §2
Mus musculus [13] = assay: Toxicity in PS mouse allografted with mouse P388 cells assessed as change in body weight at 100 ug/kg relative to control; format: organism-based; conditions: in vivo, 0.1 mg/kg; procedure, shortened: as §1
Mus musculus [14] = assay: Toxicity in PS mouse allografted with mouse P388 cells assessed as survival at 200 ug/kg after 4 days; format: organism-based; conditions: in vivo, 0.2 mg/kg, 96 h; procedure, shortened: as §3
P388 [15] = assay: Antitumor activity against mouse P388 cells allografted in PS mouse assessed as median survival time at 6.2 ug/kg relative to control; format: functional; procedure, shortened: as §2
KB = assay: Cytotoxicity against human KB cells; format: functional; conditions: read-out: ED50 (the source's name)
P388 [16] = assay: Antitumor activity against mouse P388 cells allografted in PS mouse assessed as median survival time at 200 ug/kg relative to control; format: functional; procedure, shortened: as §2
Paracentrotus lividus = assay: Antimitotic activity against sea urchin eggs assessed as drug level causing inhibition of mitosis; format: functional; conditions: Egg
P388 [17] = assay: Antitumor activity against mouse P388 cells allografted in PS mouse assessed as median survival time at 25 ug/kg relative to control; format: functional; procedure, shortened: as §2
Mus musculus [18] = assay: Toxicity in PS mouse allografted with mouse P388 cells assessed as change in body weight at 50 ug/kg relative to control; format: organism-based; conditions: in vivo, 0.05 mg/kg; procedure, shortened: as §1
Mus musculus [19] = assay: Toxicity in PS mouse allografted with mouse P388 cells assessed as survival at 6.2 ug/kg after 4 days; format: organism-based; conditions: in vivo, 0.0062 mg/kg, 96 h; procedure, shortened: as §3
Mus musculus [20] = assay: Toxicity in PS mouse allografted with mouse P388 cells assessed as change in body weight at 25 ug/kg relative to control; format: organism-based; conditions: in vivo, 0.025 mg/kg; procedure, shortened: as §1
P388 [21] = assay: Antitumor activity against mouse P388 cells allografted in PS mouse assessed as median survival time at 100 ug/kg relative to control; format: functional; procedure, shortened: as §2
P388 [22] = assay: Antitumor activity against mouse P388 cells allografted in PS mouse assessed as median survival time at 3.1 ug/kg relative to control; format: functional; procedure, shortened: as §2
Mus musculus [23] = assay: Toxicity in PS mouse allografted with mouse P388 cells assessed as survival at 400 ug/kg after 4 days; format: organism-based; conditions: in vivo, 0.4 mg/kg, 96 h; procedure, shortened: as §3
Mus musculus [24] = assay: Toxicity in PS mouse allografted with mouse P388 cells assessed as change in body weight at 3.1 ug/kg relative to control; format: organism-based; conditions: in vivo, 0.0031 mg/kg; procedure, shortened: as §1
Mus musculus [25] = assay: Toxicity in PS mouse allografted with mouse P388 cells assessed as survival at 50 ug/kg after 4 days; format: organism-based; conditions: in vivo, 0.05 mg/kg, 96 h; procedure, shortened: as §3
Mus musculus [26] = assay: Toxicity in PS mouse allografted with mouse P388 cells assessed as change in body weight at 400 ug/kg relative to control; format: organism-based; conditions: in vivo, 0.4 mg/kg; procedure, shortened: as §1
Mus musculus [27] = assay: Toxicity in PS mouse allografted with mouse P388 cells assessed as change in body weight at 200 ug/kg relative to control; format: organism-based; conditions: in vivo, 0.2 mg/kg; procedure, shortened: as §1

SMILES | Activity (Mus musculus [1]) | T/C (P388 [2]) | Activity (Mus musculus [3]) | Activity (Mus musculus [4]) | Activity (Mus musculus [5]) | Activity (Mus musculus [6]) | Activity (Mus musculus [7]) | inhibition (Tubulin (Homo sapiens)) | Activity (Mus musculus [8]) | Activity (Mus musculus [9]) | T/C (P388 [10]) | T/C (P388 [11]) | T/C (P388 [12]) | Activity (Mus musculus [13]) | Activity (Mus musculus [14]) | T/C (P388 [15]) | EC50 (KB) | T/C (P388 [16]) | Activity (Paracentrotus lividus) | T/C (P388 [17]) | further results
CCO[C@]12C[C@H](OC(=O)N1)[C@@H](C)[C@@H]1O[C@@]1(C)[C@@H](OC(=O)[C@H](C)N(C)C(C)=O)CC(=O)N(C)c1cc(cc(OC)c1Cl)C/C(C)=C/C=C/[C@H]2OC | -1.3 g | 99% | -0.3 g | Non-toxic | Non-toxic | -0.1 g | Non-toxic | Active | Non-toxic | Non-toxic | 101% | 98% | 100% | -2 g | Non-toxic | 99% | 11 ng/mL (≈ 15.3 nM) | 98% | 1 ×10⁻⁷ mol/L | 116% | Activity (Mus musculus [18]): -0.8 g; Activity (Mus musculus [19]): Non-toxic; Activity (Mus musculus [20]): -0.3 g; T/C (P388 [21]): 105%; T/C (P388 [22]): 99%; Activity (Mus musculus [23]): Non-toxic; Activity (Mus musculus [24]): -0.7 g; Activity (Mus musculus [25]): Non-toxic; Activity (Mus musculus [26]): -0.6 g; Activity (Mus musculus [27]): 0.3 g
CCCS[C@]12C[C@H](OC(=O)N1)[C@@H](C)[C@@H]1O[C@@]1(C)[C@@H](OC(=O)[C@H](C)N(C)C(=O)C(C)C)CC(=O)N(C)c1cc(cc(OC)c1Cl)C/C(C)=C/C=C/[C@H]2OC | -0.1 g | 100% | 0.6 g | Non-toxic | Non-toxic | 0.8 g | Non-toxic | Active | Non-toxic | Non-toxic | 95% | 118% | 151% | -1.6 g | Non-toxic | <80% | 0.31 ng/mL (≈ 0.398 nM) | 151% | 1 ×10⁻⁸ mol/L | 101% | Activity (Mus musculus [18]): 0.4 g; Activity (Mus musculus [19]): Non-toxic; Activity (Mus musculus [20]): 0.7 g; T/C (P388 [21]): 127%; T/C (P388 [22]): 97%; Activity (Mus musculus [23]): Non-toxic; Activity (Mus musculus [24]): 0.6 g; Activity (Mus musculus [25]): Non-toxic; Activity (Mus musculus [26]): 0.6 g; Activity (Mus musculus [27]): -2.4 g
